KCNK3 block: human KCNK3 channel inhibitors, primary screen, CHO cells, FluxOR thallium flux, B-score; actives 0.84% (n = 340,000); B-score at 10 µM; FluxOR fluorescence; hits give low values; AID 602410, 2012;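 active = B-score under library mean minus 4 SD, starting fluorescence ratio at most library mean plus 5 SD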;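 also: more negative B-score means stronger inhibition of thallium flux through KCNK3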
hERG rescue: hERG rescue from dofetilide block, primary screen, cell-based, CHO-hERG, FluxOR thallium flux, dofetilide IC70; dofetilide IC70 present; Voltage-gated inwardly rectifying potassium channel KCNH2 (Homo sapiens), Q12809; activation (rescue from dofetilide block), less the hit threshold, % at 10 µM; actives 0.51% (n = 310,000); AID 1511, 2009;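 active = activation above the mean of controls blocked by dofetilide plus 5 SD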;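 also: thallium influx through hERG after potassium depolarization seen as dye fluorescence rise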
KCNQ1 act: potentiators or activators of KCNQ1 channel, primary screen, cell-based, thallium flux, high-throughput; Potassium voltage-gated channel subfamily KQT member 1 (Homo sapiens), P51787; CHO-K1 KCNQ1, thallium flux FluxOR fluorescence; hits give high values; B-score at 10 µM; actives 0.35% (n = 310,000); AID 2648, 2010;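 active = fluorescence ratio B-score, a plate-corrected score, at least three library SD, with initial intensity B-score within 5 SD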
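assay system = KCNQ1-transfected CHO-K1 cells | medium = assay buffer with matched DMSO | probe or stimulus = depolarizing K+/Tl+ stimulus, K2SO4 and Tl2SO4 each 12.5 mM in 5x stock | dosing = single dose | incubation = dye 90 min, compound 20 min, room temperature | detection = kinetic FluxOR fluorescence, 10 s baseline plus 110 s post-stimulus | evaluation = ratio B score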
Kir21 inh: inhibitors of mouse Kir2.1 inward-rectifier potassium channel. HEK293-Kir2.1, FluxOR thallium flux fluorescence; hits give low values. actives 0.85% (n = 310,000). B-score at 10 µM. Inward rectifier potassium channel 2 (Mus musculus), P35561;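 active = fluorescence ratio B-score at or below minus 3 SD of library scores, with starting-brightness B-score within 2 SD, cut at about -4.2 in these data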;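 also: channel flux triggered by added potassium and thallium sulfate stimulus; B-score of peak minus minimum fluorescence over baseline after thallium stimulus; more negative B-score means stronger Kir2.1 block with less thallium influx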
Target sequence (P35561 whole entry, looked up): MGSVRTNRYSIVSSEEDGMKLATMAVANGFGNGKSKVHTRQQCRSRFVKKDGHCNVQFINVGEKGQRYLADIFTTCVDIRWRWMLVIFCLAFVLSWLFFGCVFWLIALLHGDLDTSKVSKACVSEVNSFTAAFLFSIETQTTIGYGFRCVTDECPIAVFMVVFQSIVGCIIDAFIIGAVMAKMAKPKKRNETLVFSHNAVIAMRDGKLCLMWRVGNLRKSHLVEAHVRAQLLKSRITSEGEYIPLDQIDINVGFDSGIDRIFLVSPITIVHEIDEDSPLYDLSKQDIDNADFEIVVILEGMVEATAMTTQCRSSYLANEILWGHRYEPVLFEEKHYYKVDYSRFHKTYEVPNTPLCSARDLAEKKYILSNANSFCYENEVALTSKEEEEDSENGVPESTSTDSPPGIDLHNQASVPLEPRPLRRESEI
KCNQ1 inh: inhibitors of human KCNQ1 channel, primary screen, cell-based, thallium flux, high-throughput; AID 2642, 2010; B-score at 10 µM; actives 1.3% (n = 310,000); CHO-K1 KCNQ1, FluxOR thallium flux fluorescence; hits give high values;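 active = compounds whose thallium flux B-score, printed positive for inhibition, exceeds three library SD while starting fluorescence stays within three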;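 also: channel opened by potassium depolarization with thallium stimulus after 20 min compound exposure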
KCNK9 block: KCNK9 potassium channel inhibitors, primary screen, HEK293 cells, thallium flux; Potassium channel subfamily K member 9 (Homo sapiens), Q9NPC2; FluxOR thallium flux fluorescence; hits give low values; B-score at 10 µM; actives 1.2% (n = 310,000); AID 488922, 2010;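 active = ratio B-score over 3 SD below the library mean, with starting fluorescence within 5 SD of its mean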;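 also: negative B-score means less thallium flux so channel inhibition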
KCNK9 block conf: KCNK9 potassium channel inhibitors, confirmation, HEK293 cells, thallium flux, duplicate | shares compounds with KCNK9 block | FluxOR thallium flux fluorescence | inhibition, % at 10 µM | actives 43% (n = 4,900);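 active = thallium signal inhibited by more than 5 SD of the compound-free buffer control wells, on both duplicate plates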;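 also: 0% = assay buffer control wells without compound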
Kir21 sel: mouse Kir2.1 channel inhibition, confirmation, selectivity assay for KCNK9 modulator project, cell-based, HEK293, thallium flux. Kir2.1 cells, FluxOR thallium flux fluorescence. actives 4% (n = 4,900). shares compounds with KCNK9 block. AID 492993, 2010. inhibition, % at 10 µM;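 active = thallium signal drop more than 5 SD beyond the mean of the no-compound control wells, seen in both duplicate plates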;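 also: signal is fluorescence rise after thallium addition divided by baseline fluorescence; plate controls were assay buffer only for no effect and full block by chlorpromazine control for full effect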
KCNK9 uninduced: thallium flux in non-induced HEK293 cells, confirmation, counter-screen for KCNK9 inhibitor project, cell-based, second counter screen, non-induced KCNK9-HEK293 | inhibition, % at 10 µM | FluxOR thallium flux | shares compounds with KCNK9 block | actives 40% (n = 4,900);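 active = thallium signal drop beyond 5 SD of the untreated control mean, on both duplicate plates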;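 also: plate controls were buffer only IC0 wells for no effect and SID17386958 at its maximal inhibitory level for full effect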
KCNK3 inh conf: retest of human KCNK3 channel inhibitors, confirmation, CHO cells, FluxOR thallium flux, triplicate | shares compounds with KCNK3 block | FluxOR fluorescence; 0% buffer, 100% carvedilol maximal block | ratio percent of control, % at 10 µM | actives 99% (n = 2,400) | AID 651638, 2012;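 active = ratio percent of control, averaged over triplicates, above buffer control mean plus 5 SD, cut at about 64% in these data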;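 also: ratio is the fluorescence rise from min to max over baseline after thallium stimulus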
KCNK3 uninduced: thallium flux inhibition in non-induced cells, primary screen, counter-screen for KCNK3 inhibitor project, cell-based, non-induced KCNK3 line, FluxOR thallium, triplicate; non-induced KCNK3 parental cells; hits give low values; actives 40% (n = 2,400); thallium flux ratio (lower = more inhibition) at 10 µM; AID 651747, 2012; shares compounds with KCNK3 block;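 active = thallium flux ratio, averaged over three wells, more than 5 SD below the buffer control mean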;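 also: host cells are CHO cells without KCNK3 induction; ratio is peak minus trough fluorescence over baseline then normalized to buffer controls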
The depositor's hits bear a star; i = inactive; · = no result shown; ! = not active in a repeat. Sampled rows, rich in hits. Any-hit rate of the full collection: about 3.7%.

SMILES	KCNK3 block	hERG rescue	KCNQ1 act	Kir21 inh	KCNQ1 inh	KCNK9 block	KCNK9 block conf	Kir21 sel	KCNK9 uninduced	KCNK3 inh conf	KCNK3 uninduced
O=C(NC1CCCC1)C(c1ccccc1)N(Cc1ccccc1)C(=O)c1csnn1 (centres undefined)	i	-8.5	i	-0.24	i	i	·	·	·	·	·
CC1(C)C[C@@H](O)[C@]2(C)CC[C@]3(C)C(=CCC4[C@@]5(C)CC[C@H](O)[C@](C)(CO)C5CC[C@]43C)[C@@H]2C1 (some centres undefined)	i	·	·	·	·	·	·	·	·	·	·
CCCOC(=O)c1ccc(NC(=O)CN(C)Cc2cccs2)cc1	-10.4*	-11.0	i	-1.61	i	-12.3*	50.0%*	i	i	93.7*	i
Cc1cc(-c2ccccc2)n[nH]1	i	-8.9	i	1.24	i	i	·	·	·	·	·
COc1cc(C(=O)N/N=C/c2ccc(OC)c(CN3CCN(c4ccc(F)cc4)CC3)c2)ccc1O	i	-27.6	i	-1.07	i	i	i	i	i	·	·
CC(C)(C)c1cc(C(=O)NNc2cccc(Cl)c2)n(Cc2ccccc2)n1	-11.9*	-11.2	i	-2.2	10*	-15*	64.5%*	i	47.5%*	123.0*	i
O=C(c1ccco1)N(CCC(c1ccccc1)c1ccco1)Cc1ccc(F)cc1 (centres undefined)	-11.4*	-19.3	i	-4.41*	i	-14.2*	66.0%*	40.5%*	31.0%*	95.3*	0.153*
CC(C)(C)CC(=O)Nc1ccccc1N1CCN(c2ccc(F)cc2)CC1	-8.97*	-6.2	i	0.03	i	-11.8*	73.0%*	i	37.0%*	120.3*	0.137*
CCC1CCCCN1S(=O)(=O)c1ccc(NC(=O)C2CC(=O)N(C(C)(C)C)C2)cc1 (centres undefined)	i	·	·	·	·	·	·	·	·	·	·
CC1CCC(C(C)C)C(OC(=O)Cn2c(-c3ccc(Br)cc3)[n+](C)c3ccccc32)C1 (centres undefined)	-15.7*	-31.1	i	-14.9*	10*	-13.3*!	66.0%*	82.0%*	i	131.7*	i
Cc1c(NC(=O)C(C)OC(=O)COc2cccc3c2OC(C)(C)C3)c(=O)n(-c2ccccc2)n1C (centres undefined)	i	-7.3	i	0.01	i	i	·	·	·	·	·
CCn1c(=O)c(C(=O)NNC(=O)c2ccccc2)c(O)c2ccccc21	i	-6.3	i	0.48	i	i	·	·	·	·	·
COc1ccccc1C(=O)COC(=O)c1cccc(S(=O)(=O)N2CCCC2)c1	i	-17.2	i	1.32	i	i	·	·	·	·	·
O=C(Nc1cccc(F)c1)c1ccc(Br)o1	i	-6.9	i	-0.36	i	i	·	·	·	·	·
O=C(COc1ccccc1)Nc1ccccc1N1CCCCC1	-10.5*	-3.8	i	-1.38	i	i	·	·	·	127.7*	i
CC1CCC(C(C)C)C(OC(=O)Cn2c(-c3ccc(Cl)cc3)[n+](C)c3ccccc32)C1 (centres undefined)	-11.2*	-35.5	i	-14.8*	10*	-12.2*	66.5%*	80.0%*	i	119.0*	i
COc1ccccc1Nc1ccc(NC(=O)c2cccc([N+](=O)[O-])c2C)cc1	i	-8.3	i	0.75	i	i	·	·	·	·	·
N=c1c2c(-c3ccccc3)c(-c3ccccc3)n(Cc3ccco3)c2ncn1Cc1ccco1	-14.5*	-38.1	i	-9.83*	11*	-8.67*	54.5%*	45.5%*	31.0%*	110.3*	0.153*
O=C(c1sc2ccccc2c1Cl)N1CCN(c2ccccc2F)CC1	i	-7.3	i	-0.62	i	i	i	i	i	·	·
COc1cccc(C(=O)NCC(c2cccs2)N2CCc3ccccc32)c1 (centres undefined)	-13.9*	-7.0	i	2.1	i	-17*	55.5%*	i	37.0%*	134.7*	0.121*
O=C(Nc1cccc(OC(F)(F)F)c1)c1ccc(Br)o1	-9.56*	-14.9	i	-0.34	i	-10.2*	44.0%*	i	i	116.0*	i
CN(CC(=O)Nc1cccc(C(F)(F)F)c1)Cc1ccccc1	-12.5*	-8.2	i	-0.92	i	-14.9*	63.5%*	i	41.0%*	106.3*	i
COC(=O)c1ccccc1NC(=O)C1CCCN(S(=O)(=O)c2ccc(F)cc2)C1 (centres undefined)	i	-0.5	i	1.38	i	i	i	i	i	·	·
CC(=O)c1ccc(OCCCC(=O)N2CCN(S(=O)(=O)c3ccc(C(C)C)cc3)CC2)cc1	i	-14.8	i	1.19	i	i	·	·	·	·	·
O=C(CN1CCc2ccccc21)NCc1ccccc1Cl	i	-6.7	i	0.67	i	i	i	i	i	·	·
Cc1ccc2c(C)c(C(=O)N3CCN(c4ncccn4)CC3)oc2c1C	-9.12*	-2.8	i	2.16	i	-6.73*	·	·	·	69.3*	i
CCOc1c(O)ccc(/C=C2\SC(=S)NC2=O)c1[N+](=O)[O-]	i	-10.5	i	1.15	i	i	·	·	·	·	·
Brc1ccc(CNc2cc3c(cc2Br)OCCO3)cc1	i	-3.4	i	1.68	i	-9.13*	28.5%*	i	42.0%*	103.3*	i
CCN(CC(=O)Nc1c(F)cccc1F)C(=O)c1cnccn1	i	-8.4	i	-0.28	i	i	·	·	·	·	·
CCC(C)(c1ccc(C(=O)OC)s1)c1ccc(C(=O)OC)s1	-9.06*	-6.8	i	-2.09	i	i	·	·	·	119.0*	0.141*
